The values below come from ChEMBL document CHEMBL5107970, “Synthesis of a fluorinated pyronin that enables blue light to rapidly depolarize mitochondria” (RSC Med Chem, 2022).

A word on the IC50: it is the point on the concentration scale where inhibition reaches its midpoint. As usually defined, the half-life is the time in which the quantity being followed falls by half.

Data set [1] can be described thus: Drug distribution in human HeLa cells assessed as fluorescence in lysosome at 10 uM incubated for 1 to 3 hrs by LysoTracker red staining based confocal laser scanning microscopy. The class given is ADME, cell-based. To be noted: time 1-3 hrs. A digest of the protocol: (§1)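 HeLa cells seeded 20,000/well on chambered coverslips and grown 24 h. Compound diluted 1,000-fold from DMSO stock into complete medium (0.1% DMSO) and given at 37 °C, then co-imaged with MitoTracker Deep Red or LysoTracker Red. Live-cell confocal imaging with 63X oil objective, without washing.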

Data set [2] can be described thus: Cytotoxicity against human Jurkat cells assessed as reduction in cell viability incubated for 48 hrs by flow cytometry. The class given is toxicity, cell-based.
Data set [3] in a line: Drug distribution in human HeLa cells assessed as fluorescence in mitochondria at 10 uM incubated for 1 to 3 hrs by MitoTracker Deep Red staining based confocal laser scanning microscopy. To be noted: time 1-3 hrs. The class given is ADME. The method in brief: as §1
Data set [4] can be described thus: Stability in human Jurkat lymphocytes assessed as half life in mitochondria at 10 uM incubated for 1 hrs by flow cytometry. The format is ADME. (Flow cytometry measures light scatter and fluorescence of single cells or particles in a stream.)
A short description of data set [5]: Cytotoxicity against human HeLa cells assessed as reduction in cell viability incubated for 48 hrs by flow cytometry. The class given is toxicity, cell-based.
The nature of data set [6]: Stability of compound in ethanol at 5 uM incubated for 1 hrs by fluorescence spectroscopy. The format is physicochemical.
Data set [7] relates to HeLa. Nature of the data set: Induction of mitochondrial membrane potential depolarization in human HeLa cells assessed as fluorescence in nucleoli at 10 uM preincubated for 60 mins followed by CCCP treatment and measured after 5 mins by MitoTracker Deep Red and LysoTracker red staining based confocal laser scanning microscopy. The format is functional, cell-based. The conditions noted are these: time 65.0 min. A digest of the protocol:
(§2)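 Live HeLa cells seeded 20,000/well and grown 24 h, then loaded with probe 10 μM for 1 h at 37 °C (0.1% DMSO). Then either irradiated at 488 nm for 60 s or given CCCP 10 μM for 5 min. Unwashed cells imaged by confocal (Ex. 488 nm, Em. 500–600 nm) and DIC.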

A short description of data set [8]: Drug distribution in human HeLa cells assessed as fluorescence in mitochondria at 2 uM incubated for 1 hrs by confocal laser scanning microscopy. The class given is ADME.
Data set [9] concerns HeLa. Nature of the data set: Induction of reactive oxygen species generation in human HeLa cells assessed as fold increase in ROS level by measuring nuclear fluorescence at 2 uM incubated for 60 mins followed by blue-light irradiation for 1 mins in presence of dihydroethidium by confocal microscopy. The class given is functional. To be noted: time 61 min, 1.017 h. A digest of the protocol: (§3)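 HeLa cells seeded 20,000/well and grown 16 h. Pyronin 2 μM for 1 h at 37 °C, then DHE 5 μM for 1 h, then two washes with complete medium. Irradiation was 488 nm laser scanning at 25% power. ROIs drawn around nuclei to give mean ethidium fluorescence. Antimycin A 20 μM served as positive control; DHE-only cells were irradiated 1 or 2 min.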

Data set [10] concerns HeLa. Nature of the data set: Induction of mitochondrial membrane potential depolarization in human HeLa cells assessed as fluorescence in nucleoli at 10 uM incubated for 60 mins followed by blue-light irradiation for 60 sec by MitoTracker Deep Red staining based confocal laser scanning microscopy. The class given is functional, cell-based. To be noted: time 61.0 min. A digest of the protocol:
as §2

The subject of data set [11] is HeLa. Nature of the data set: Induction of reactive oxygen species generation in human HeLa cells assessed as increase in ROS level at 2 uM incubated for 1 hr in presence of dihydroethidium by confocal microscopy. The format is functional, cell-based. The method in brief:
as §3

A short description of data set [12]: Stability of the compound assessed as bovine serum albumin mediated drug degradation at 10 uM incubated for 1 hrs by fluorescence spectroscopy. The conditions noted are these: cattle. The class given is ADME.
The target in a further data set is Albumin (Bos taurus, UniProt P02769). Nature of the data set: Stability of the compound assessed as bovine serum albumin mediated drug degradation at 10 uM incubated for 1 hrs followed by blue-light irradiation for 10 mins by fluorescence spectroscopy. To be noted: cattle, 1.167 h, time 70 min. The class given is ADME.
Data set [13] has as its system HeLa. As to the kind of experiment: Induction of mitochondrial membrane potential depolarization in human HeLa cells assessed as diffuse fluorescence from mitochondria to cytoplasm and nucleus at 10 uM incubated for 1 hrs in presence of blue-light irradiation by MitoTracker Deep red and LysoTracker red staining based confocal laser scanning microscopy. The class given is functional, cell-based. A digest of the protocol: as §2

In data set [14] the test system is HeLa. As to the kind of experiment: Induction of reactive oxygen species generation in human HeLa cells assessed as fold increase in ROS level by measuring nuclear fluorescence at 2 uM incubated for 60 mins followed by blue-light irradiation for 2 mins by confocal microscopy. The class given is functional. The conditions noted are these: time 62 min, 1.033 h. A digest of the protocol:
as §3

The subject of data set [15] is HeLa. Nature of the data set: Induction of reactive oxygen species generation in human HeLa cells assessed as increase in ROS level at 20 uM incubated for 1 hr in presence of dihydroethidium by confocal microscopy. The format is functional, cell-based. The method in brief:
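HeLa cells were seeded at 20,000 per well in chambered coverslips and grown 16 h before treatment at 37 °C. Dihydroethidium (5 µM) was then added for 1 h, and cells were washed twice with complete medium. Confocal imaging followed. Ethidium signal was quantified as mean fluorescence in regions of interest drawn around nuclei.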

Calls of active or inactive are those of the source. The calls are words filed in the database; no cut-off is given here.

Sequence of Albumin (P02769 whole entry): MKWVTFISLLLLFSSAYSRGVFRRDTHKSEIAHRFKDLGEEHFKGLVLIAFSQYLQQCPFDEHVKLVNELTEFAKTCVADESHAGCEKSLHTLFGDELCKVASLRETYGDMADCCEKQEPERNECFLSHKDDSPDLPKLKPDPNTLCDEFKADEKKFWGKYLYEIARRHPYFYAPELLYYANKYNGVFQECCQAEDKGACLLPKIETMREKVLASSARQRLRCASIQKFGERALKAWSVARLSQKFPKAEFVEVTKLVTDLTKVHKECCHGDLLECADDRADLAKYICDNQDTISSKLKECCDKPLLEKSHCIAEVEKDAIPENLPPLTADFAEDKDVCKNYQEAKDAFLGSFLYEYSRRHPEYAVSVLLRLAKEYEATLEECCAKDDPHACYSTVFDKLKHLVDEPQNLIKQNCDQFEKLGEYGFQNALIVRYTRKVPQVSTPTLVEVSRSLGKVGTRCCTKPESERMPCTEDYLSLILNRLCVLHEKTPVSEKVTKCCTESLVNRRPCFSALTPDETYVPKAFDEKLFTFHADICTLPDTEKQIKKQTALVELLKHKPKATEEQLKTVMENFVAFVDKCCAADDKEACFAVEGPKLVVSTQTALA

Regarding `CCNc1c2cc(F)c(=[N+](CC)CC)cc-2oc2cc(N(CC)CC)c(F)cc12.O=C([O-])C(F)(F)F`, the Drug uptake entry in data set [1] and in data set [3] was “Active” throughout. Also, the IC50 at 48 h worked out at 0.8 µM in [2] and 3 µM in [5]. The half-life at 10 µM in [4] came out at 60 min.

Turning to `Fc1cc2cc3cc(F)c(=[N+]4CCC4)cc-3oc2cc1N1CCC1.O=C([O-])C(F)(F)F`, the Stability result in data set [6] is “Stable”. Besides, the IC50 at 48 h in data set [2] worked out at 0.9 µM; in data set [5] it was 15 µM. Besides, in data set [4], the half-life at 10 µM turned out to be 15 min.

For the compound `COC(=O)c1ccccc1-c1c2ccc(=N)cc-2oc2cc(N)ccc12.Cl` [RHODAMINE123], in data set [4], the half-life at 10 µM is above 1000 min.

`CCN(CC)c1cc2oc3cc(=[N+](CC)CC)c(F)cc-3cc2cc1F.O=C([O-])C(F)(F)F`: the result with HeLa [7], with HeLa [10], in the data set on HeLa [11] and with HeLa [13] was Active. For the same compound, the result in data set [8] was Active. Moreover, the Stability entry in data set [6] was “Stable”; in data set [12] it was “Unstable”; at Albumin it was “Unstable”. For the same compound, the results for the “fold change (FC)” value in the data set with HeLa [9] and in the data set with HeLa [14] were 1.5 and 2.7, respectively. In addition, the IC50 at 48 h in data set [2] turned out to be 1 µM; in data set [5] it was 9 µM. Besides, the Drug uptake result in data set [3] is on record as “Active”. In addition, the half-life at 10 µM in data set [4] came out at 12 min.

In the case of `CCCCCC[C@H]1C(=O)O[C@H](C)[C@H](NC(=O)c2cccc(NC=O)c2O)C(=O)O[C@@H](C)[C@@H]1OC(=O)CC(C)C`, the result in the data set on HeLa [15] was Active.

For `CCN(CC)c1cc2oc3cc(N(CC)CC)c(F)cc3c(=O)c2cc1F`, the IC50 at 48 h in data set [2] was determined as 17 µM; in data set [5], 51 µM. Moreover, the half-life at 10 µM in [4] came to 5 min.

Consider `CCN(CC)c1ccc2cc3ccc(N(CC)CC)cc3[o+]c2c1.[Cl-]`, for which, in data set [8], the result was Active. For the same compound, in data set [6], the Stability entry is reported as “Stable”. In the data set with HeLa [11], the outcome was Active. In addition, the IC50 at 48 h in [2] was found to be 0.1 µM; in data set [5], 2 µM. Further, the half-life at 10 µM in data set [4] turned out to be 6 min.

As to `O=C([O-])C(F)(F)F.c1cc(=[N+]2CCC2)cc2oc3cc(N4CCC4)ccc3cc1-2`, the Stability result in data set [6] is “Stable”. The IC50 at 48 h was 0.2 µM in data set [2] and 3 µM in data set [5]. Moreover, the Drug uptake entry in [3] was “Active”. Moreover, the half-life at 10 µM in data set [4] was found to be 30 min.
